Source: ChEMBL document CHEMBL1765008, “Fused heterocyclic amido compounds as anti-hepatitis C virus agents” (Bioorg Med Chem, 2011)
pEC50: −log10 of the molar value.

Key:
Hepatitis C virus = test: Antiviral activity against Hepatitis C virus assessed as inhibition of viral replication after 24 hrs by cell based luciferase reporter gene assay; type: functional, organism-based; conditions: Hepacivirus hominis, 72 h, in the assay text read “after 3 days” for “after 24 hrs”
Outline: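 Subgenomic HCV RNA replicon cells carrying luciferase (LucNeo#2), maintained in DMEM with 10% FBS, antibiotics and 1 mg/ml geneticin. Seeded at 50,000 cells/ml without geneticin and incubated 24 h. Medium then replaced with medium containing serial compound dilutions for 3 days. Cells washed with PBS and lysed for 10 min; luciferase activity in the lysate read by luminometer.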

[1] = tested on: Bovine viral diarrhea virus 1; test: Antiviral activity against Bovine viral diarrhea virus assessed as inhibition of viral replication after 24 hrs by cell based luciferase reporter gene assay; type: functional, organism-based; conditions: Bovine viral diarrhea virus isolates and strains

pEC50 (Hepatitis C virus)	pEC50 [1]	Compound
5.49		CCCCn1c(=O)c2ccccc2c2cc(C(O)(C(F)(F)F)C(F)(F)F)ccc21
5.64		CCCCn1c(=O)c2cc3c(cc2c2cc(C(O)(C(F)(F)F)C(F)(F)F)ccc21)OCO3
5.30		CCCCn1c(=O)c2cccc(OC)c2c2cc(C(O)(C(F)(F)F)C(F)(F)F)ccc21
5.47		CCCCn1c(=O)c2ccccc2c2cc(C(O)(C(F)(F)F)C(F)(F)F)c(OC)cc21
5.24		CCCCn1c(=O)c2ccccc2c2c(OC)c(C(O)(C(F)(F)F)C(F)(F)F)cc(OC)c21
5.14		CCCCn1c(=O)c2ccccc2c2c(OC)c(C(O)(C(F)(F)F)C(F)(F)F)ccc21
4.78		CCCCn1c(=O)c2ccc(OC)cc2c2cc(C(O)(C(F)(F)F)C(F)(F)F)ccc21
6.01		CCCCn1c(=O)c2cc(OC)ccc2c2cc(C(O)(C(F)(F)F)C(F)(F)F)ccc21
5.00		CCCCn1c(=O)c2c(OC)cccc2c2cc(C(O)(C(F)(F)F)C(F)(F)F)ccc21
5.96		CCCCn1c(=O)c2ccccc2c2cc(C(O)(C(F)(F)F)C(F)(F)F)cc(OC)c21
5.27		COCCn1c(=O)c2ccccc2c2cc(C(O)(C(F)(F)F)C(F)(F)F)ccc21

More lines, now with the values behind:

Compound	pEC50 (Hepatitis C virus)	pEC50 [1]
CCCCn1c(=O)c2ccccc2c2cc(C(O)(C(F)(F)F)C(F)(F)F)cc(C)c21	5.68	
Cc1ncc2c3ccccc3n(C)c2c1C		8.46
CCCCn1c(=O)c2cc3c(cc2c2cc(C(O)(C(F)(F)F)C(F)(F)F)c4c(c21)OCO4)OCO3	5.76	
CCCCn1c(=O)c2ccccc2c2cc(C(O)(C(F)(F)F)C(F)(F)F)c3c(c21)OCO3	6.54	
CCCCn1c(=O)c2ccccc2c2cc(C(O)(C(F)(F)F)C(F)(F)F)c(OC)c(OC)c21	5.59	
CCCCn1c(=O)c2ccccc2c2cc(C(O)(C(F)(F)F)C(F)(F)F)cc(F)c21	5.62	
CCCCn1c(=O)c2cc(OC)ccc2c2c(OC)c(C(O)(C(F)(F)F)C(F)(F)F)c3c(c21)OCO3	4.92	
CCCCn1c(=O)c2ccccc2c2c(OC)c(C(O)(C(F)(F)F)C(F)(F)F)c3c(c21)OCO3	5.01	
CCCCn1c(=O)c2cc(OC)ccc2c2c(OC)c(C(O)(C(F)(F)F)C(F)(F)F)cc(OC)c21	5.21	
CCCCn1c(=O)c2ccccc2c2cc(C(O)(C(F)(F)F)C(F)(F)F)c(C)cc21	5.25	
CCCCn1c(=O)c2cc(OC)ccc2c2cc(C(O)(C(F)(F)F)C(F)(F)F)cc(OC)c21	6.29	
CCCCn1c(=O)c2cc(OC)ccc2c2cc(C(O)(C(F)(F)F)C(F)(F)F)c(OC)c(OC)c21	5.74	
CCCCn1c(=O)c2cc(OC)ccc2c2cc(C(O)(C(F)(F)F)C(F)(F)F)c3c(c21)OCO3	7.30	
CCCCn1c(=O)c2ccccc2c2cc(C(O)(C(F)(F)F)C(F)(F)F)c(F)cc21	5.28	
CCCCn1c(=O)c2cc(OC)ccc2c2cc(C(O)(C(F)(F)F)C(F)(F)F)c(OC)cc21	6.74	
O=c1c2ccccc2c2cc(C(O)(C(F)(F)F)C(F)(F)F)ccc2n1Cc1ccc2ccccc2c1	5.06	
